pIC50: −log10 of the molar value. Calls of active or inactive are those of the source. No cut-off for these calls is given here.
Assays:
[1] = Ratio of drug level from brain to plasma in Sprague-Dawley rat at 10 mg/kg, iv measured at 2 hrs; format: ADME, organism-based; set-up: dose 10 mg/kg, route intravenous; conditions: read-out: BPR
How it was run: (§1)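 Rats fasted 12 h, then dosed orally by gavage or by bolus tail-vein injection at 2 ml/kg. Compound given as a 5 mg/ml solution in N-methyl-2-pyrrolidone/Tween 80/water (1:2:7). Samples taken at various times (n = 5) and stored at −70 °C. Plasma deproteinized with acetonitrile containing carbamazepine internal standard, then quantified by LC-MS/MS.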

[2] = Ratio of drug level from brain to plasma in Sprague-Dawley rat at 10 mg/kg, po measured at 2 hrs; format: ADME, organism-based; set-up: dose 10 mg/kg, route oral; conditions: read-out: BPR; how it was run: as §1
[3] = Tmax in Sprague-Dawley rat at 10 mg/kg, po; format: ADME, organism-based; set-up: dose 10 mg/kg, route oral; conditions: in vivo; how it was run: as §1
[4] = AUClast in Sprague-Dawley rat at 10 mg/kg, po; format: ADME, organism-based; set-up: time 0 - last, dose 10 mg/kg, route oral; conditions: plasma
[5] = AUC (0 to infinity) in Sprague-Dawley rat at 10 mg/kg, iv; format: ADME, organism-based; set-up: time infinity, dose 10 mg/kg, route intravenous; conditions: plasma
Mus musculus [6] = assay: Antiobesity activity in B6.V/J ob/ob mouse assessed as change in kidney weight at 50 mg/kg, po bid measured after 14 days (reference value: 0.339 +/- 0.009 g); format: functional
Mus musculus [7] = assay: Antiobesity activity in B6.V/J ob/ob mouse assessed as change in kidney weight at 5 mg/kg, po bid measured after 14 days (reference value: 0.339 +/- 0.009 g); format: functional
Mus musculus [8] = assay: Antiobesity activity in B6.V/J ob/ob mouse assessed as change in heart weight at 50 mg/kg, po bid measured after 14 days (reference value: 0.150 +/- 0.003 g); format: functional
Mus musculus [9] = assay: Antiobesity activity in B6.V/J ob/ob mouse assessed as change in thymus weight at 50 mg/kg, po bid measured after 14 days (reference value: 0.029 +/- 0.006 g); format: functional
Mus musculus [10] = assay: Antiobesity activity in B6.V/J ob/ob mouse assessed as change in spleen weight at 50 mg/kg, po bid measured after 14 days (reference value: 0.097 +/- 0.052 g); format: functional
Mus musculus [11] = assay: Antiobesity activity in B6.V/J ob/ob mouse assessed as change in liver weight at 25 mg/kg, po bid measured after 14 days (reference value: 3.396 +/- 0.162 g); format: functional
Mus musculus [12] = assay: Toxicity in B6.V/J ob/ob mouse assessed as mortality at 50 mg/kg, po bid measured after 14 days; format: organism-based; set-up: dose 50 mg/kg, route oral; conditions: in vivo, 336 h
Mus musculus [13] = assay: Antiobesity activity in B6.V/J ob/ob mouse assessed as reduction of body weight gain at 50 mg/kg, po bid measured after 14 days; format: functional, organism-based; set-up: dose 50 mg/kg
Mus musculus [14] = assay: Antiobesity activity in B6.V/J ob/ob mouse assessed as reduction of food intake at 25 mg/kg, po qd measured after 14 days; format: functional, organism-based; set-up: dose 25 mg/kg
How it was run: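 Male ob/ob mice (B6.V-Lep^ob/J) received oral doses once daily for 14 days, with vehicle control. Food intake and body weight gain were followed.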

Mus musculus [15] = assay: Antiobesity activity in B6.V/J ob/ob mouse assessed as inhibition of food intake at 50 mg/kg, ip measured up to 12 hrs relative to vehicle-treated control; format: functional; conditions: route intraperitoneal
How it was run: (§2)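 Male mice were acclimated 1 week at 23 ± 3 °C and 50 ± 20% humidity, then fasted 24 h. They were dosed once intraperitoneally with vehicle or compound: 50 mg/kg in C57BL/6, or 12.5, 25 or 50 mg/kg in B6.V-Lep^ob/J. Food intake was measured at 2, 6 and 12 h versus vehicle control.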

Mus musculus [16] = assay: Antiobesity activity in B6.V/J ob/ob mouse assessed as inhibition of food intake at 50 mg/kg, ip measured up to 2 hrs relative to vehicle-treated control; format: functional; conditions: route intraperitoneal; how it was run: as §2
Mus musculus [17] = assay: Antiobesity activity in B6.V/J ob/ob mouse assessed as inhibition of food intake at 12.5 mg/kg, ip measured up to 6 hrs relative to vehicle-treated control; format: functional; conditions: route intraperitoneal; how it was run: as §2
[18] = Displacement of [3H]-YM-09151-2 from cloned dopamine D4.2 receptor (unknown origin) expressed in Sf9 cells after 60 mins; set-up: species or system Homo sapiens
How it was run: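 Sf9 membranes with cloned D4.2 receptor incubated with 0.2 nM [3H]YM-09151-2 for 60 min at 27 °C in 50 mM Tris-HCl pH 7.4, 5 mM MgCl2, 5 mM EDTA, 5 mM KCl, 1.5 mM CaCl2. Clozapine defined nonspecific binding. Filtered on glass-fiber filters presoaked in 0.3% PEI.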

[19] = biological target: T1, 5-hydroxytryptamine receptor 1A (Homo sapiens, UniProt P08908); assay: Displacement from [3H]8-OH-DPAT from human recombinant 5HT-1A receptor expressed in HEK293 cells after 120 mins; format: cell-based
T1 sequence (P08908 whole entry): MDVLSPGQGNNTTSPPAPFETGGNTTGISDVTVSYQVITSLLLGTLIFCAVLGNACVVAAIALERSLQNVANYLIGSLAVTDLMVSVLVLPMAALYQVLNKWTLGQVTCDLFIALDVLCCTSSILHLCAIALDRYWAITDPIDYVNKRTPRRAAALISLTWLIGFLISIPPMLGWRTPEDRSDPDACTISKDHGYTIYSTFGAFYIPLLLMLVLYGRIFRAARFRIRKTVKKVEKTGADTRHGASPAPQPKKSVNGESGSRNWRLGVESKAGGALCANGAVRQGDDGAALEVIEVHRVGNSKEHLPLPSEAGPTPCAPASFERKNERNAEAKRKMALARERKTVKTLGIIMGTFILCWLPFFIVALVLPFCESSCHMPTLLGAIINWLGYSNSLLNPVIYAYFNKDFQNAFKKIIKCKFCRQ
How it was run: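 Membranes from HEK293-EBNA cells stably expressing recombinant human 5-HT1A. Incubated with 2 nM [3H]8-OH-DPAT and test compound at a range of concentrations in 50 mM Tris-HCl pH 7.4 with 5 mM MgSO4.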

[20] = biological target: 5-hydroxytryptamine receptor 2B (Homo sapiens, UniProt P41595); assay: Displacement of […] from human recombinant 5HT-2B receptor
5-hydroxytryptamine receptor 2B, sequence (P41595 whole entry): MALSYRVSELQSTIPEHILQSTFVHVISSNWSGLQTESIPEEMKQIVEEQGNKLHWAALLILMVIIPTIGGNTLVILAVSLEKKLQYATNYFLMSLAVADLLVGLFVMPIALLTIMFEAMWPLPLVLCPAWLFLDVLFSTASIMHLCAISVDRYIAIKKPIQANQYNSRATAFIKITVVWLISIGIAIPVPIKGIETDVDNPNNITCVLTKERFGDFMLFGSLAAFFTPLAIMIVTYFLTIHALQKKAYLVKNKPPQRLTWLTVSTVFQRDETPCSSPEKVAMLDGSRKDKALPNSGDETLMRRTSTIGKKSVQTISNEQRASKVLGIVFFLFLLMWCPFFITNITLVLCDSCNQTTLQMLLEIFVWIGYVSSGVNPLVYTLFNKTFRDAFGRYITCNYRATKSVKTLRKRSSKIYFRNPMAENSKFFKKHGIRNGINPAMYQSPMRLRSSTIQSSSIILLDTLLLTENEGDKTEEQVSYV

## Cl.Clc1cccc(Nc2nc(Cc3ccccc3)nc3c2CCNCC3)c1
[1]
  Kp at 2 h: 9.33
[2]
  Kp at 2 h: 0.66
[3]
  Tmax: 3.5 h
[4]
  AUC(0-t): 375 ng·h/mL
[5]
  AUC(0-inf): 1910 ng·h/mL
Mus musculus [6]
  Activity: 0.35 g
Mus musculus [7]
  Activity: 0.329 g
Mus musculus [8]
  Activity: 0.17 g
Mus musculus [9]
  Activity: 0.04 g
Mus musculus [10]
  Activity: 0.075 g
Mus musculus [11]
  Activity: 3.173 g
Mus musculus [12]
  Activity: Toxic
Mus musculus [13]
  Activity: Active
Mus musculus [14]
  Activity: inactive
Mus musculus [15]
  inhibition in vivo at 50 mg/kg: 93.3%
Mus musculus [16]
  inhibition in vivo at 50 mg/kg: 99.8%
Mus musculus [17]
  inhibition in vivo at 12.5 mg/kg: 71%
[18]
  pIC50: 6.05
[19]
  pIC50: 5.98
[20]
  pIC50: 7.49

— ChEMBL document CHEMBL2390866, “Novel pyrimidoazepine analogs as serotonin 5-HT(2A) and 5-HT(2C) receptor ligands for the treatment of obesity” (Eur J Med Chem, 2013)
